Measured values taken from ChEMBL document CHEMBL1765072, “Inhibition of amyloidogenesis by nonsteroidal anti-inflammatory drugs and their hybrid nitrates” (J Med Chem, 2011).
Calls of active or inactive are those of the source. No cut-off for these calls is given here.

Tests used:
[1] = Cytotoxicity against mouse RAW264.7 cells assessed as cell viability at 100 uM after 24 hrs by MTT assay relative to control; format: cell-based; settings: read-out: Activity
In short: (§1)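 RAW 264.7 cells given 0.5 mg/ml MTT in medium for 4 h, washed with PBS; formazan dissolved in DMSO, shaken 30 min, absorbance read at 570 nm against a 630 nm reference. Viability expressed relative to DMSO control.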

N2a [2] = assay: Antiamyloidogenic activity in mouse N2A cells transfected with human APP Swedish mutant assessed as increase of amyloid beta (1 to 40) level at 100 uM after 24 hrs by ELISA; format: functional, cell-based
N2a [3] = assay: Antiamyloidogenic activity in mouse N2A cells assessed as reduction of amyloid beta (1 to 42)/(1 to 40) ratio at 1 uM treated 24 hrs before amyloid beta (1 to 42)/(1 to 40) challenge measured after 8 hrs by MALDI/TOF analysis; format: functional, cell-based
In short: (§2)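 Wild-type N2a cells in DMEM with 0.2 % FBS, drug-treated after PBS wash; conditioned media collected (18 h per methods, 24 h per text), NaN₃ added, centrifuged, then mixed with Aβ1–40 + Aβ1–42 and incubated 8 h at 37 °C. Cell-free media served as control. Aβ measured by 4G8/6E10 immunoprecipitation and MALDI-TOF, normalized to Aβ1–43 spike and to media control; mean and s.d.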

N2a [4] = assay: Antiamyloidogenic activity in mouse N2A cells assessed as degradation of amyloid beta (1 to 42) level at 1 uM treated 24 hrs before amyloid beta (1 to 42) challenge measured after 8 hrs by MALDI/TOF analysis; format: functional, cell-based; in short: as §2
RAW264.7 [5] = assay: Antiinflammatory activity against mouse RAW264.7 cells assessed as LPS-induced nitrate production at 100 uM treated 30 mins before LPS challenge measured after 24 hrs by Griess reagent method relative to control
N2a [6] = assay: Antiamyloidogenic activity in mouse N2A cells transfected with human APP Swedish mutant assessed as increase of amyloid beta (1 to 42) level at 100 uM after 24 hrs by ELISA; format: functional, cell-based
N2a [7] = assay: Antiamyloidogenic activity in mouse N2A cells assessed as degradation of amyloid beta (1 to 40) level at 1 uM treated 24 hrs before amyloid beta (1 to 40) challenge measured after 8 hrs by MALDI/TOF analysis; format: functional, cell-based; in short: as §2
N2a [8] = assay: Antiamyloidogenic activity in mouse N2A cells transfected with human APP Swedish mutant assessed as increase of amyloid beta (1 to 42)/(1 to 40) ratio at 100 uM after 24 hrs by ELISA; format: functional, cell-based
N2a [9] = assay: Antiamyloidogenic activity in mouse N2A cells assessed as reduction of amyloid beta (1 to 42)/(1 to 40) ratio at 10 uM treated 24 hrs before amyloid beta (1 to 42)/(1 to 40) challenge measured after 8 hrs by MALDI/TOF analysis; format: functional, cell-based; in short: as §2
N2a [10] = assay: Antiamyloidogenic activity in mouse N2A cells assessed as degradation of amyloid beta (1 to 42) level at 10 uM treated 24 hrs before amyloid beta (1 to 42) challenge measured after 8 hrs by MALDI/TOF analysis; format: functional, cell-based; in short: as §2
RAW264.7 [11] = assay: Antiinflammatory activity against mouse RAW264.7 cells assessed as LPS-induced nitrate production at 10 uM treated 30 mins before LPS challenge measured after 24 hrs by Griess reagent method relative to control
[12] = Cytotoxicity against mouse RAW264.7 cells assessed as cell viability at 10 uM after 24 hrs by MTT assay relative to control; format: cell-based; settings: read-out: Activity; in short: as §1
N2a [13] = assay: Antiamyloidogenic activity in mouse N2A cells transfected with human APP Swedish mutant assessed as amyloid beta (1 to 42) level at 1 uM after 24 hrs by ELISA relative to control
N2a [14] = assay: Antiamyloidogenic activity in mouse N2A cells assessed as degradation of amyloid beta (1 to 40) level at 10 uM treated 24 hrs before amyloid beta (1 to 40) challenge measured after 8 hrs by MALDI/TOF analysis; format: functional, cell-based; in short: as §2
N2a [15] = assay: Antiamyloidogenic activity in mouse N2A cells transfected with human APP Swedish mutant assessed as increase of amyloid beta (1 to 40) level at 200 uM after 24 hrs by ELISA; format: functional, cell-based
N2a [16] = assay: Antiamyloidogenic activity in mouse N2A cells transfected with human APP Swedish mutant assessed as increase of amyloid beta (1 to 42) level at 200 uM after 24 hrs by ELISA relative to control; format: functional
N2a [17] = assay: Antiamyloidogenic activity in mouse N2A cells transfected with human APP Swedish mutant assessed as effect on amyloid beta (1 to 37) level at 200 uM after 24 hrs by ELISA; format: functional, cell-based
N2a [18] = assay: Antiamyloidogenic activity in mouse N2A cells transfected with human APP Swedish mutant assessed as effect on amyloid beta (1 to 38) level at 200 uM after 24 hrs by ELISA; format: functional, cell-based
N2a [19] = assay: Antiamyloidogenic activity in mouse N2A cells transfected with human APP Swedish mutant assessed as increase of amyloid beta (1 to 42) level at 200 uM after 24 hrs by ELISA; format: functional, cell-based
N2a [20] = assay: Antiamyloidogenic activity in mouse N2A cells transfected with human APP Swedish mutant assessed as increase of amyloid beta (1 to 42)/(1 to 40) ratio at 200 uM after 24 hrs by ELISA; format: functional, cell-based
N2a [21] = assay: Antiamyloidogenic activity in mouse N2A cells transfected with human APP Swedish mutant assessed as amyloid beta (1 to 42) level at 100 uM after 24 hrs by ELISA relative to control
[22] = Ratio of drug level in brain to plasma in C57BL/6 mouse at 10 mg/kg, ip after 30 mins; format: ADME, organism-based; design: dose 10 mg/kg, route intraperitoneal; settings: read-out: BPR
In short: (§3)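 Male C57BL/6 mice (25 g) dosed i.p. with 10 mg/kg in DMSO/H₂O 1:1, sacrificed at 30 or 120 min. Brain extracted by methanol homogenization and plasma by acetonitrile, then C18 LC-MS/MS with MRM m/z 361→200 in positive mode. Quantified against a 4–500 ng/mL standard curve; N=4, mean and s.e.m.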

[23] = Ratio of drug level in brain to plasma in C57BL/6 mouse at 10 mg/kg, ip after 120 mins; format: ADME, organism-based; design: dose 10 mg/kg, route intraperitoneal; settings: read-out: BPR; in short: as §3

In the case of `CC(C(=O)OCCCCO[N+](=O)[O-])c1ccc(-c2ccccc2)c(F)c1` (stereo not drawn), the viability at 24 h, 100 µM [1] is reported as 108%, the Activity (N2a [2]) is reported as “Active” and the Activity (N2a [3]) is reported as “Active”. For the same compound, the Activity (N2a [4]) was “Active”, the level, % of control at 100 µM (RAW264.7 [5]) was 49.8% and the Activity (N2a [6]) was “Active”. For the same compound, the Activity (N2a [7]) was “Active” and the Activity (N2a [8]) was “Active”.
With `CSc1ccc(/C=C2/C=C(CC(=O)O)c3cc(F)ccc32)cc1` the Activity (N2a [9]) was “Active”, the Activity (N2a [10]) was “Active” and the level, % of control at 10 µM (RAW264.7 [11]) was 47.5%. For the same compound, the viability at 24 h, 10 µM [12] was 100%, the level, % of control at 1 µM (N2a [13]) was 80.8% and the Activity (N2a [14]) was “Active”.
For `CC(C)OC(=O)C(C)(C)Oc1ccc(C(=O)c2ccc(Cl)cc2)cc1` [FENOFIBRATE], the Activity (N2a [15]) was “Active”, the “fold change (FC)” value (N2a [16]) was 3 and the Activity (N2a [17]) was “Active”. The Activity (N2a [18]) was “Active”, the Activity (N2a [19]) was “Active” and the Activity (N2a [20]) was “Active”.
Work on `COc1ccc2c(c1)c(CC(=O)O)c(C)n2C(=O)c1ccc(Cl)cc1` [INDOMETHACIN] yielded a level, % of control at 100 µM (N2a [21]) of 76.7%, a viability at 24 h, 100 µM [1] of 92% and a level, % of control at 100 µM (RAW264.7 [5]) of 39.8%. It also gave a level, % of control at 10 µM (RAW264.7 [11]) of 70.9%, a viability at 24 h, 10 µM [12] of 98.7% and a level, % of control at 1 µM (N2a [13]) of 108%.
`CC(C(=O)NCCCCO[N+](=O)[O-])c1ccc(-c2ccccc2)c(F)c1` (stereo not drawn) gave a Kp at 0.5 h [22] of 37 and a Kp at 2 h [23] of 13.
